Measurements taken from ChEMBL document CHEMBL1142962, “Antiproliferative prenylated stilbenes and flavonoids from Macaranga alnifolia from the Madagascar rainforest” (J Nat Prod, 2007).

Legend:
[1] = tested on: KM12; assay: Growth inhibition of KM12 cells; assay type: functional; conditions: Homo sapiens
[2] = Growth inhibition of HS 578T cells; assay type: functional; conditions: Homo sapiens
[3] = tested on: EKVX; assay: Growth inhibition of EKVX cells; assay type: functional; conditions: Homo sapiens
In short: (§1)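 Tested in the NCI 60 human tumour cell line screen, which was run by NCI. The value for each line is the GI50, the concentration giving 50% growth inhibition. Results are also shown as a mean graph across the full panel.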

[4] = tested on: HOP-92; assay: Growth inhibition of HOP92 cells; assay type: functional; conditions: Homo sapiens
[5] = tested on: SF-539; assay: Growth inhibition of SF539 cells; assay type: functional; conditions: Homo sapiens; in short: as §1
[6] = tested on: CAKI-1; assay: Growth inhibition of CAKI1 cells; assay type: functional; conditions: Homo sapiens; in short: as §1
[7] = tested on: SK-MEL-5; assay: Growth inhibition of SK-MEL-5 cells; assay type: functional; conditions: Homo sapiens
[8] = tested on: SNB-19; assay: Growth inhibition of SNB19 cells; assay type: functional; conditions: Homo sapiens
[9] = tested on: MDA-MB-435; assay: Growth inhibition of MDA-MB-435 cells; assay type: functional; conditions: Homo sapiens
[10] = tested on: ACHN; assay: Growth inhibition of ACHN cells; assay type: functional; conditions: Homo sapiens
[11] = tested on: SK-MEL-2; assay: Growth inhibition of SK-MEL-2 cells; assay type: functional; conditions: Homo sapiens
[12] = tested on: M14; assay: Growth inhibition of M14 cells; assay type: functional; conditions: Homo sapiens; in short: as §1
[13] = tested on: A2780 (human ovarian cancer); assay: Antiproliferative activity against drug-sensitive human A2780 cells
[14] = tested on: UACC-62; assay: Growth inhibition of UACC62 cells; assay type: functional; conditions: Homo sapiens
[15] = tested on: HCC 2998; assay: Growth inhibition of HCC2998 cells; assay type: functional; conditions: Homo sapiens
[16] = tested on: OVCAR-4; assay: Growth inhibition of OVCAR4 cells; assay type: functional; conditions: Homo sapiens
[17] = tested on: U-251; assay: Growth inhibition of U251 cells; assay type: functional; conditions: Homo sapiens
[18] = tested on: BT-549; assay: Growth inhibition of BT549 cells; assay type: functional; conditions: Homo sapiens
[19] = tested on: A549; assay: Growth inhibition of A549/ATCC cells; assay type: functional; conditions: Homo sapiens
[20] = tested on: LOX IMVI; assay: Growth inhibition of LOX IMVI cells; assay type: functional; conditions: Homo sapiens; in short: as §1
[21] = tested on: HT-29; assay: Growth inhibition of HT29 cells; assay type: functional; conditions: Homo sapiens; in short: as §1
[22] = tested on: NCI-H460; assay: Growth inhibition of NCI-H460 cells; assay type: functional; conditions: Homo sapiens
[23] = tested on: SNB-75; assay: Growth inhibition of SNB75 cells; assay type: functional; conditions: Homo sapiens
[24] = tested on: OVCAR-3; assay: Growth inhibition of OVCAR-3 cells; assay type: functional; conditions: Homo sapiens
[25] = tested on: UO-31; assay: Growth inhibition of UO31 cells; assay type: functional; conditions: Homo sapiens
[26] = tested on: SF-295; assay: Growth inhibition of SF295 cells; assay type: functional; conditions: Homo sapiens; in short: as §1
[27] = tested on: T47D; assay: Growth inhibition of T47D cells; assay type: functional; conditions: Homo sapiens; in short: as §1
[28] = tested on: RPMI-8226; assay: Growth inhibition of RPMI8226 cells; assay type: functional; conditions: Homo sapiens
[29] = read-out: Log LC50 (the source's name) (converted)

## COc1cc(/C=C/c2cc(O)c(CC=C(C)C)c(O)c2)cc2c1O[C@]1(C)C[C@@H](O)[C@@H](O)C(C)(C)[C@H]1C2 [SCHWEINFURTHIN E]
[1]
  GI50: 0.457 µM
[1]; [29]
  CC50: 9.55 µM
[1]; read-out: Log TGI (converted)
  TGI: 2.24 µM
[2]
  GI50: < 0.01 µM
[2]; [29]
  CC50: > 100 µM
[2]; read-out: Log TGI (converted)
  TGI: 0.363 µM
[3]
  GI50: 2.14 µM
[3]; [29]
  CC50: > 100 µM
[3]; read-out: Log TGI (converted)
  TGI: 28.2 µM
[4]
  GI50: 0.794 µM
[4]; [29]
  CC50: > 100 µM
[4]; read-out: Log TGI (converted)
  TGI: 5.13 µM
[5]
  GI50: < 0.01 µM
[5]; read-out: Log TGI (converted)
  TGI: 0.158 µM
[6]; read-out: GI50
  GI50: < 0.01 µM
[6]; [29]
  CC50: 0.55 µM
[6]; read-out: Log TGI (converted)
  TGI: < 0.01 µM
[6]; read-out: TGI
  TGI: < 0.01 µM
[6]; read-out: pGI50 (converted)
  GI50: < 0.01 µM
[7]
  GI50: 0.661 µM
[7]; [29]
  CC50: 5.62 µM
[7]; read-out: Log TGI (converted)
  TGI: 2.24 µM
[8]
  GI50: 11 µM
[8]; [29]
  CC50: > 100 µM
[8]; read-out: Log TGI (converted)
  TGI: > 100 µM
[9]
  GI50: 0.123 µM
[9]; [29]
  CC50: 8.71 µM
[9]; read-out: Log TGI (converted)
  TGI: 1.95 µM
[10]
  GI50: 0.372 µM
[10]; [29]
  CC50: 13.2 µM
[10]; read-out: Log TGI (converted)
  TGI: 3.02 µM
[11]
  GI50: 3.72 µM
[11]; [29]
  CC50: > 100 µM
[11]; read-out: Log TGI (converted)
  TGI: > 100 µM
[12]
  GI50: < 0.01 µM
[12]; [29]
  CC50: 4.27 µM
[12]; read-out: Log TGI (converted)
  TGI: 0.288 µM
[13]
  IC50: 0.26 µM
[14]
  GI50: < 0.01 µM
[14]; [29]
  CC50: 4.07 µM
[14]; read-out: Log TGI (converted)
  TGI: 0.372 µM
[15]
  GI50: 1.02 µM
[15]; [29]
  CC50: 6.46 µM
[15]; read-out: Log TGI (converted)
  TGI: 2.57 µM
[16]
  LC50: > 100 µM
[16]; read-out: GI50
  GI50: 2.2 µM
[16]; read-out: Log TGI (converted)
  TGI: 9.33 µM
[16]; read-out: pGI50 (converted)
  GI50: 0.575 µM
[17]
  GI50: < 0.01 µM
[17]; [29]
  CC50: 32.4 µM
[17]; read-out: Log TGI (converted)
  TGI: 3.98 µM
[18]
  GI50: 1.51 µM
[18]; [29]
  CC50: > 100 µM
[18]; read-out: Log TGI (converted)
  TGI: 13.2 µM
[19]
  GI50: < 0.01 µM
[19]; [29]
  CC50: > 100 µM
[19]; read-out: Log TGI (converted)
  TGI: 12.6 µM
[20]
  GI50: 0.646 µM
[20]; [29]
  CC50: 6.17 µM
[20]; read-out: Log TGI (converted)
  TGI: 2.34 µM
[21]
  GI50: 1.29 µM
[21]; [29]
  CC50: > 100 µM
[22]
  GI50: 0.151 µM
[22]; [29]
  CC50: > 100 µM
[22]; read-out: Log TGI (converted)
  TGI: > 100 µM
[23]
  GI50: 1.74 µM
[23]; [29]
  CC50: > 100 µM
[23]; read-out: Log TGI (converted)
  TGI: 20 µM
[24]; read-out: GI50
  GI50: 2.2 µM
[24]; [29]
  CC50: 24 µM
[24]; read-out: Log TGI (converted)
  TGI: 8.32 µM
[24]; read-out: pGI50 (converted)
  GI50: 6.17 µM
[25]
  GI50: 0.105 µM
[25]; [29]
  CC50: > 100 µM
[25]; read-out: Log TGI (converted)
  TGI: > 100 µM
[26]
  GI50: < 0.01 µM
  TGI: < 0.01 µM
[27]
  GI50: 3.24 µM
[27]; [29]
  CC50: > 100 µM
[27]; read-out: Log TGI (converted)
  TGI: > 100 µM
[28]
  GI50: < 0.01 µM
